Measured values as given in ChEMBL document CHEMBL1153313, “Fluorinated 9H-xanthene-9-carboxylic acid oxazol-2-yl-amides as potent, orally available mGlu1 receptor enhancers” (Bioorg Med Chem Lett, 2009).
pEC50: −log10 of the molar value.

Assays:
[1] = target: T1, Metabotropic glutamate receptor 1 (Rattus norvegicus, UniProt P23385); test: Agonist activity at rat mGlu1 receptor expressed in HEK293 cells assessed as increase in intracellular calcium by FLIPR assay; type: functional, cell-based; conditions: for pEC50: read-out: EC50; for EC50: hek293
Procedure, shortened: (§1)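 Rat mGlu1a transiently transfected into HEK-293 cells, which were loaded with Fluo-3 AM for 1 h and then washed 4 times in assay buffer (DMEM with Hank's salts, 20 mM HEPES). [Ca2+]i was read on a fluorometric imaging plate reader and converted to fluorescence ratios. EC50 is the mean of separate values from at least three individual experiments.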

[2] = target: Metabotropic glutamate receptor 1 (Rattus norvegicus) (UniProt P23385); test: Agonist activity at rat mGlu1 receptor expressed in HEK293 cells assessed as increase in intracellular calcium by FLIPR assay relative to control; type: functional, cell-based; parameters: concentration or dose not given beside the values; procedure, shortened: as §1
[3] = target: Metabotropic glutamate receptor 1 (Rattus norvegicus) (UniProt P23385); test: Agonist activity at rat mGlu1 receptor expressed in CHO cells assessed as […] of glutamate-activated K+ currents by electrophysiology relative to glutamate; type: functional, cell-based; parameters: concentration or dose not given beside the values
[4] = Metabolic stability in rat microsomes assessed as intrinsic clearance per mg protein; type: ADME, Microsome
[5] = Cmax in rat plasma at 10 mg/kg, po; type: ADME, organism-based; parameters: dose 10 mg/kg, route oral
Procedure, shortened: (§2)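 Wistar rats, two per group, fitted with implanted jugular vein catheters. These catheters were used for the iv bolus and for blood sampling. Blood was drawn at 0.3, 0.5, 1, 2, 4, 8 and 24 h after iv or po administration for the plasma pharmacokinetic parameters.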

[6] = Clearance in rat at 5 mg/kg, iv and 10 mg/kg, po; type: ADME, organism-based; conditions: in vivo; procedure, shortened: as §2
[7] = Volume of distribution in rat at 5 mg/kg, iv and 10 mg/kg, po; type: ADME, organism-based; conditions: in vivo, read-out: Vdss; procedure, shortened: as §2
[8] = Half life in rat at 5 mg/kg, iv and 10 mg/kg, po; type: ADME, organism-based; conditions: in vivo; procedure, shortened: as §2
[9] = target: T1, Metabotropic glutamate receptor 1; test: Agonist activity at rat mGlu1 receptor expressed in CHO cells assessed as potentiation of glutamate-activated K+ currents by electrophysiology
[10] = tested on: Rattus norvegicus; test: Volume of distribution in rat at 10 mg/kg, iv and po; type: ADME, organism-based; parameters: dose 10 mg/kg, route oral; conditions: in vivo; procedure, shortened: as §2
[11] = Half life in rat at 10 mg/kg, iv and po; type: ADME, organism-based; parameters: dose 10 mg/kg, route oral; conditions: in vivo; procedure, shortened: as §2
[12] = Clearance in rat at 3 mg/kg, iv and 6 mg/kg, po; type: ADME, organism-based; conditions: in vivo; procedure, shortened: as §2
[13] = Volume of distribution in rat at 3 mg/kg, iv and 6 mg/kg, po; type: ADME, organism-based; conditions: in vivo, read-out: Vdss; procedure, shortened: as §2
[14] = Half life in rat at 3 mg/kg, iv and 6 mg/kg, po; type: ADME, organism-based; conditions: in vivo; procedure, shortened: as §2
[15] = Cmax in rat plasma at 6 mg/kg, po; type: ADME, organism-based; parameters: dose 6 mg/kg, route oral; procedure, shortened: as §2
[16] = Clearance in rat at 1 mg/kg, iv and 10 mg/kg, po; type: ADME, organism-based; conditions: in vivo; procedure, shortened: as §2
[17] = Volume of distribution in rat at 1 mg/kg, iv and 10 mg/kg, po; type: ADME, organism-based; conditions: in vivo, read-out: Vdss; procedure, shortened: as §2
[18] = Half life in rat at 1 mg/kg, iv and 10 mg/kg, po; type: ADME, organism-based; conditions: in vivo; procedure, shortened: as §2
[19] = Ratio of drug level in brain to plasma in rat at 1 mg/kg, iv and 6 mg/kg, po; type: ADME, organism-based; conditions: in the assay text read “10 mg/kg” for “6 mg/kg”, read-out: BPR
Procedure, shortened: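 Brain/plasma ratio came from iv infusion in Wistar rats, two per group, at 1 mg/kg/h via catheter. Blood was sampled sublingually at 1, 3 and 5 h after administration. Brain tissue was taken by decapitation under isoflurane anaesthesia.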

T1 sequence (P23385 whole entry): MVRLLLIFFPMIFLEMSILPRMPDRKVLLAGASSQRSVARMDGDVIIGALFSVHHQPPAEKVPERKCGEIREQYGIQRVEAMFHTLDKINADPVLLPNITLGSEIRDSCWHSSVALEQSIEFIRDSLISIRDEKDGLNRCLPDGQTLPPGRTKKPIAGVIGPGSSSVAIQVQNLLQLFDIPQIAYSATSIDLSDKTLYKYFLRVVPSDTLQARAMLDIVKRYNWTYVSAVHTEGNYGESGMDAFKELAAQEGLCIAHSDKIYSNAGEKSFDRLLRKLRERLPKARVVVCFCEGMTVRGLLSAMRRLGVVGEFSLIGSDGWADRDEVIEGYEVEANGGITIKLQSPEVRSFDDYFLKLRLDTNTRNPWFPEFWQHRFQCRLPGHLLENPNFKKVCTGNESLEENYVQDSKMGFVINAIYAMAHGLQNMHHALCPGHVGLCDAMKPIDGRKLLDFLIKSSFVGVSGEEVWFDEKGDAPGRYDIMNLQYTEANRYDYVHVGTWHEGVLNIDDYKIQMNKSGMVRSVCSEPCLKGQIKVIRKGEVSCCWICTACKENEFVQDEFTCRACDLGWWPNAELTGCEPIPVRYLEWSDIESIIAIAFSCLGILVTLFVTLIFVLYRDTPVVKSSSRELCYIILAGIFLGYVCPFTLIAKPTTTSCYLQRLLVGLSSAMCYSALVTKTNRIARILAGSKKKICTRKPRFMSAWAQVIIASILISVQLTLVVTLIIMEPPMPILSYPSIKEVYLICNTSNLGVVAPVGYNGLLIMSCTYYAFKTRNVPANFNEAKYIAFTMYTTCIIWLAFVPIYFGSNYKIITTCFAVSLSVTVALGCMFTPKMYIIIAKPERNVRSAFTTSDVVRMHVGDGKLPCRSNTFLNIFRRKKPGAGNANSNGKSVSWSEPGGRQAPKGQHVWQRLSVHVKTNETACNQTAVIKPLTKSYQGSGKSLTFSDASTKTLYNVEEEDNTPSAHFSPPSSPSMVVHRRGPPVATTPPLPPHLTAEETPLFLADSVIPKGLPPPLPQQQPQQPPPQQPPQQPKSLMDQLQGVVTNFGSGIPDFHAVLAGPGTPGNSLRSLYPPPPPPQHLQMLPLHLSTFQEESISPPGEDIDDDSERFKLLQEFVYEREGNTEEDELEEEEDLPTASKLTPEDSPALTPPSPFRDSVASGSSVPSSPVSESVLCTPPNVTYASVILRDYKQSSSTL
Sequence of Metabotropic glutamate receptor 1 (Rattus norvegicus) (P23385 19-1199 limits assumed): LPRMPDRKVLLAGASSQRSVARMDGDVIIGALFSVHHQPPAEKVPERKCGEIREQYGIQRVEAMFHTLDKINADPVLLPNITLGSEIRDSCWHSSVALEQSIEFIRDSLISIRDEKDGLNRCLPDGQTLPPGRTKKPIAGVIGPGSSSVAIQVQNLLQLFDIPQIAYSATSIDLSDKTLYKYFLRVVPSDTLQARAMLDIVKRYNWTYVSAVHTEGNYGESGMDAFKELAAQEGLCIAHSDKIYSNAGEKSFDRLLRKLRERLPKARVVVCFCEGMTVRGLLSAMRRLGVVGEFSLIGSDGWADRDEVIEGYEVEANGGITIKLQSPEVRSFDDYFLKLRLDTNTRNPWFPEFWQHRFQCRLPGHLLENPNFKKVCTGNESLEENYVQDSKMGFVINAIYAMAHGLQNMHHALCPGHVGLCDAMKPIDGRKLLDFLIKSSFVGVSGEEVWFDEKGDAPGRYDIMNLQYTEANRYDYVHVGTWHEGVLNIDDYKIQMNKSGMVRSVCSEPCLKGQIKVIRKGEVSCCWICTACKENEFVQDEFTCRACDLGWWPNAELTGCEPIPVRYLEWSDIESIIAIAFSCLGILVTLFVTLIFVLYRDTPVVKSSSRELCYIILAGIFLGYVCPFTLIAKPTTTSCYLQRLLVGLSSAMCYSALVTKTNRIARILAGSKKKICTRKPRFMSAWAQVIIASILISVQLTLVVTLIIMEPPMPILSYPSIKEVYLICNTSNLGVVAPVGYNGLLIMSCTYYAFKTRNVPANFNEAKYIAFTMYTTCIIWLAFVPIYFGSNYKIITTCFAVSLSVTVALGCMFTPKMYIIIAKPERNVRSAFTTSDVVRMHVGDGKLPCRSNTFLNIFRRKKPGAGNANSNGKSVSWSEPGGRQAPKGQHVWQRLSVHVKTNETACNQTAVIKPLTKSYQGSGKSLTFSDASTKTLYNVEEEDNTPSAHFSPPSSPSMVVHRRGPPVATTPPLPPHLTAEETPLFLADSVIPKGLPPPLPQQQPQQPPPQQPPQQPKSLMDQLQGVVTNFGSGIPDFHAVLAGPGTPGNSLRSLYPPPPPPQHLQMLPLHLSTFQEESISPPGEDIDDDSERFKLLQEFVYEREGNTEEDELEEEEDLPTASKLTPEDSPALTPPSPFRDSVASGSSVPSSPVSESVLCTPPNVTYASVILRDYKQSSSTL

| SMILES | pEC50 [1] | Activity [2] | Activity [3] | clearance [4] | pEC50 [9] | also measured |
| --- | --- | --- | --- | --- | --- | --- |
| O=C(Nc1nc(C(F)(F)F)co1)C1c2ccccc2Oc2c(F)cccc21 (racemic) | 7.72 | 84% | 1190% | 33 µL/min/mg | 6.99 | Cmax [5]: 1440 ng/mL; clearance [6]: 3.3 mL/min/kg; Vd [7]: 0.99 L/kg; half-life [8]: 3.7 h |
| O=C(Nc1ncc(C(F)(F)F)o1)C1c2ccccc2Oc2cc(F)ccc21 (racemic) |  |  |  | 28 µL/min/mg |  | EC50 [1]: Not Active |
| O=C(Nc1nc(C(F)(F)F)co1)C1c2ccc(F)cc2Oc2cc(F)ccc21 |  |  |  | 38 µL/min/mg |  | EC50 [1]: Not Active |
| Cc1nc(NC(=O)C2c3ccccc3Oc3ccccc32)no1 | 7.28 | 100% |  | 42 µL/min/mg | 6.66 | Vdss [10]: 1.7 L/kg; half-life [11]: 0.32 h; Cmax [5]: 1330 ng/mL |
| O=C(Nc1nc(C(F)(F)F)co1)C1c2cc(F)ccc2Oc2ccc(F)cc21 |  | 48% | 300% | 9 µL/min/mg | 7.05 | clearance [12]: 7.4 mL/min/kg; Vd [13]: 0.9 L/kg; half-life [14]: 2.46 h; Cmax [15]: 1810 ng/mL |
| O=C(Nc1nc(C(F)(F)F)co1)C1c2ccccc2Oc2ccc(F)cc21 (racemic) | 7.40 | 63% |  | 61 µL/min/mg |  |  |
| O=C(Nc1ncc(C(F)(F)F)o1)C1c2ccc(F)cc2Oc2cc(F)ccc21 |  |  |  |  |  | EC50 [1]: Not Active |
| O=C(Nc1nc(C(F)(F)F)co1)C1c2ccccc2Oc2cc(F)ccc21 (racemic) | 7.40 | 50% | 570% | 34 µL/min/mg | 6.59 |  |
| O=C(Nc1nc(C(F)(F)F)co1)C1c2ccccc2Oc2ccccc21 |  | 86% | 1130% | 108 µL/min/mg | 6.69 | Vdss [10]: 0.67 L/kg; half-life [11]: 0.91 h; Cmax [5]: 1330 ng/mL |
| O=C(Nc1ncc(C(F)(F)F)o1)C1c2ccccc2Oc2ccc(F)cc21 (racemic) | 7.70 | 57% | 1220% | 40 µL/min/mg | 7.17 |  |
| O=C(Nc1ncc(C(F)(F)F)o1)C1c2ccccc2Oc2ccccc21 |  | 104% | 3060% | 50 µL/min/mg | 6.40 |  |
| O=C(Nc1ncc(C(F)(F)F)o1)C1c2ccccc2Oc2c(F)cccc21 (racemic) |  | 50% | 910% | 32 µL/min/mg | 6.88 |  |
| O=C(Nc1ncc(C(F)(F)F)o1)C1c2cccc(F)c2Oc2c(F)cccc21 | 7.60 | 36% | 568% | 12 µL/min/mg | 6.79 |  |
| O=C(Nc1nc(C(F)(F)F)co1)C1c2cccc(F)c2Oc2c(F)cccc21 | 7.33 | 51% | 707% | 18 µL/min/mg | 6.79 | Cmax [5]: 2070 ng/mL; clearance [16]: 3.79 mL/min/kg; Vd [17]: 0.43 L/kg; half-life [18]: 3.9 h; Kp [19]: 0.2 |
